The values below come from publication PMC4011022 (Molecular cell, 2014).

For experiment [1], the target named is T1, CK2α (casein kinase-2 catalytic subunit) (Homo sapiens, UniProt P68400). The experiment is classed as binding. The method in brief:
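GST-tagged CK2α was expressed in E. coli and purified. Twenty μg, held on glutathione beads, was incubated overnight at 4 °C with [3H]IP6 (10–20 Ci/mmol) in 40 mM Tris pH 8.0, 150 mM NaCl, 1 mM MgCl2, 4% glycerol and 0.1% Triton. Unlabeled IP6 was added over a concentration series as competitor. Controls were buffer or GST alone. Data are mean ± SE of at least three independent experiments.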

For experiment [2], the target named is T1, CK2α (casein kinase-2 catalytic subunit). Nature of the experiment: competition of [3H]IP6 radioligand binding to purified recombinant GST-CK2α.

Like-named read-outs stand apart in the source and are kept apart here.

T1 sequence (P68400 whole entry): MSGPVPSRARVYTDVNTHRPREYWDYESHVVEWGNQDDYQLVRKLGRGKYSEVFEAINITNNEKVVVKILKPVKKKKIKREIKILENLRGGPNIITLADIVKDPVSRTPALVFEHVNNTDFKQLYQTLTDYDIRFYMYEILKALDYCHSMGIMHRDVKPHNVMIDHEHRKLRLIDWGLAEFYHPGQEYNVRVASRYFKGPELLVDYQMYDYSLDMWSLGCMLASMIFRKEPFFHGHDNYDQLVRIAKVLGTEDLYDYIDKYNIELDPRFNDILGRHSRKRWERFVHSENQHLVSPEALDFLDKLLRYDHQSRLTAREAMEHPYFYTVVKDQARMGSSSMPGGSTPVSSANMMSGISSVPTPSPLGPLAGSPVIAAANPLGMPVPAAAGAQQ

With `O=P(O)(O)O[C@H]1[C@H](OP(=O)(O)O)[C@@H](OP(=O)(O)O)[C@H](OP(=O)(O)O)[C@@H](OP(=O)(O)O)[C@H]1OP(=O)(O)O` [IP6], the IC50 in experiment [1] turned out to be 14 µM. Take `O=P(O)(O)O[C@H]1[C@@H](OP(=O)(O)O)[C@H](OP(=O)(O)O)[C@@H](OP(=O)(O)OP(=O)(O)O)[C@H](OP(=O)(O)O)[C@H]1OP(=O)(O)O` [IP7]: in experiment [2], the concentration for half-maximal inhibition (IC50) was about 0.4 µM.

For orientation: IC50 means the concentration that inhibits the measured activity by half.
